Data from ChEMBL document CHEMBL1132183 (J Med Chem, 1999).

Tests used:
[1] = biological target: T1, 5-hydroxytryptamine receptor 1A (Homo sapiens, UniProt P08908); test: Displacement of [3H]8-hydroxy-2-(di-n-propylamino)tetralin from human 5-hydroxytryptamine 1A receptor
T1 sequence (P08908 whole entry): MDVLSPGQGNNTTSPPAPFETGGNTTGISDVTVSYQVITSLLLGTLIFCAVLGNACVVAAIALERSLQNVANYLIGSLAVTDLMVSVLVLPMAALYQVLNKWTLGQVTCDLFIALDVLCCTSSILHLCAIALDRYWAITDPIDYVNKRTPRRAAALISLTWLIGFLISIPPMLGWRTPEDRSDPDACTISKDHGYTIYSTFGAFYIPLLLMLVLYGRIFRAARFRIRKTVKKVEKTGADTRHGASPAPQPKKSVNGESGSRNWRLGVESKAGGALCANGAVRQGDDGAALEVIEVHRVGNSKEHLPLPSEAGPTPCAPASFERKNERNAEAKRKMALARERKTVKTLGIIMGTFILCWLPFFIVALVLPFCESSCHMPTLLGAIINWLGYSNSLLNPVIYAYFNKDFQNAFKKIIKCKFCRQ
Method in brief: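 Membranes of HeLa cells stably transfected with human 5-HT1A (genomic clone G-21), in 50 mM Tris-HCl pH 7.4, 2.5 mM MgCl2, 10 μM pargiline. […] Nonspecific binding defined with 10 μM 5-HT. Filtration, scintillation counting. Ki by Cheng–Prusoff; 2–3 experiments in triplicate.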

[2] = biological target: T2, Alpha-1A adrenergic receptor (Rattus norvegicus) (UniProt P43140); test: Antagonist activity against Alpha-1A adrenergic receptor (-)-noradrenaline-induced contraction of rat prostatic vas deferens; assay type: functional, tissue-based
T2 sequence (whole entry): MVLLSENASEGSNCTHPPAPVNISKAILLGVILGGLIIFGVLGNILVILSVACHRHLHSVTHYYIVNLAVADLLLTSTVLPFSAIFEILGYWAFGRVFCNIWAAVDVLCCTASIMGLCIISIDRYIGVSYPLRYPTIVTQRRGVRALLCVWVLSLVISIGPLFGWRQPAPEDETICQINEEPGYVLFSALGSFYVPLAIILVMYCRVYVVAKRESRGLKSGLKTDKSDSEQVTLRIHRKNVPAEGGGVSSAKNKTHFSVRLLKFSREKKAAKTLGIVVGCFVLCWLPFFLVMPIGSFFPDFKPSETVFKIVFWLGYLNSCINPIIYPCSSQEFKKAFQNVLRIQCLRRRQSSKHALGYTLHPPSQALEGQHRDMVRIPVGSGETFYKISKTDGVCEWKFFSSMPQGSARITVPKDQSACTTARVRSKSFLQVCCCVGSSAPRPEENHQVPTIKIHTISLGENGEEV
Method in brief: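 Isolated rat prostatic vas deferens with 0.01 μM desipramine in the bath. Isotonic cumulative (–)-noradrenaline curves were run at 30-min intervals: first discarded, second as control, then antagonist equilibrated 30 min before a new curve. pKb by Arunlakshana–Schild from dose ratios of EC50, at 2–3 antagonist concentrations, each tested four times.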

[3] = biological target: T3, Alpha-1B adrenergic receptor (Rattus norvegicus) (UniProt P15823); test: Antagonism of Alpha-1B adrenergic receptor subtype (-)-phenylephrine-induced contraction of rat spleen; assay type: functional, tissue-based
T3 sequence (whole entry): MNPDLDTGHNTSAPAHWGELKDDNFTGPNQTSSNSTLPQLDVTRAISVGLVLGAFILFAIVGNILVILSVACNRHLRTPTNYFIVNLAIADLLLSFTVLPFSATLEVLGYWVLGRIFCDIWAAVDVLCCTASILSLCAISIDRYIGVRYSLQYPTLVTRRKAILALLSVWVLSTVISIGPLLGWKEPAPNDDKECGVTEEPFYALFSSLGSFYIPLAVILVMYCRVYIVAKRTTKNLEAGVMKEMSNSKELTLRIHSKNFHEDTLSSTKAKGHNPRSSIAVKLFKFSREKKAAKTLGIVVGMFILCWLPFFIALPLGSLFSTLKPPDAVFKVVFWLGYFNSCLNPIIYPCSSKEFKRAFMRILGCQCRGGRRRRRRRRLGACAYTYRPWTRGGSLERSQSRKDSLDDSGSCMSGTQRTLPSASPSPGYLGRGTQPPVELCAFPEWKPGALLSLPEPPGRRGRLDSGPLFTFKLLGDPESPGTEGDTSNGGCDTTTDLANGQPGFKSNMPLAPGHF
Method in brief: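 Rat spleen, isometric cumulative (–)-phenylephrine curves at 30-min intervals; first discarded, second taken as control. Antagonist was equilibrated 30 min before the next curve.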

[4] = biological target: T4, Alpha-1D adrenergic receptor (Rattus norvegicus) (UniProt P23944); test: Alpha-1D adrenergic receptor subtype blocking activity (antagonism) against (-)-noradrenaline-induced contraction of rat thoracic aorta.; assay type: functional, tissue-based
T4 sequence (whole entry): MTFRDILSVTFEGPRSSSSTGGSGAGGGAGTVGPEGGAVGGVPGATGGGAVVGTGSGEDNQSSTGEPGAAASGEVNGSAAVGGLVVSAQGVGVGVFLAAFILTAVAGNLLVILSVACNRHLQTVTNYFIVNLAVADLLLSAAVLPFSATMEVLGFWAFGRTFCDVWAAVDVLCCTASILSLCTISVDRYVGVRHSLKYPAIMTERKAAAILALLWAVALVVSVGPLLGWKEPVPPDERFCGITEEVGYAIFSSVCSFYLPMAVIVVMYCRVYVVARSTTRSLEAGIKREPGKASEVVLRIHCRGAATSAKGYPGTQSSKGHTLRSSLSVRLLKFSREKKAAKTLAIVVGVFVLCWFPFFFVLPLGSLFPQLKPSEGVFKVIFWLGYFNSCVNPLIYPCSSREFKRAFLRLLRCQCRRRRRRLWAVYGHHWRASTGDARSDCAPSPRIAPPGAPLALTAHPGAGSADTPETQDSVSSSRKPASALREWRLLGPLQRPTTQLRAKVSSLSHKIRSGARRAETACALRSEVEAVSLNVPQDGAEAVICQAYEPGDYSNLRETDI
Method in brief: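 Helicoidal strips of rat thoracic aorta under 1 g tension, bath with 0.01 μM desipramine and 1 μM (±)-propranolol, equilibrated ≥1 h. Cumulative (–)-noradrenaline curves at 30-min intervals: first two discarded, third as control, fourth after 30-min antagonist exposure. pKb by Arunlakshana–Schild from EC50 dose ratios at 2–3 antagonist concentrations, each tested four times.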

[5] = biological target: Serotonin 2 (5-HT2) receptor (Rattus norvegicus, UniProt P30994+P08909+P14842); test: Displacement of [3H]ketanserin from rat brain 5-hydroxytryptamine 2 receptor
Method in brief: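 Rat cerebral cortex membranes (male Sprague–Dawley) in Tris-HCl pH 7.4 with 10 μM pargiline and 0.1% ascorbic acid were incubated 20 min at 37 °C with 0.7–1.3 nM [3H]ketanserin (5-HT2A). Nonspecific binding was defined by 2 μM ketanserin. Bound label was counted after filtration, and Ki was derived by Cheng–Prusoff.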

[6] = biological target: T5, Alpha-1A adrenergic receptor (Homo sapiens, UniProt P35348); test: Displacement of [3H]prazosin from human cloned Alpha-1A adrenergic receptor
T5 sequence (P35348 whole entry): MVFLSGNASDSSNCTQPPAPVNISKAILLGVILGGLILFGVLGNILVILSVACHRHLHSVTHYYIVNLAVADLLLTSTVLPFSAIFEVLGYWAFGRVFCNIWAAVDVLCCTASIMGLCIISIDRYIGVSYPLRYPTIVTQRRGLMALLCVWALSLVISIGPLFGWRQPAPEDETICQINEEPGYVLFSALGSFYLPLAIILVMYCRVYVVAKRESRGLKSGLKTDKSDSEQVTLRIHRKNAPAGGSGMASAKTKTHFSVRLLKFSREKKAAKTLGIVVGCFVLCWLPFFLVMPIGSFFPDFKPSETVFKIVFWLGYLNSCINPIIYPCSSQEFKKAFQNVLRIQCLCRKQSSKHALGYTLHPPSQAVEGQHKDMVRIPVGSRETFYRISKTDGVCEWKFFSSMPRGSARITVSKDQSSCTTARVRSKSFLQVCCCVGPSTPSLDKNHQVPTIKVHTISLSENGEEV
Method in brief: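 CHO cells stably transfected with each human α1 subtype; 30 μg membrane protein in 50 mM Tris-HCl pH 7.4 with 0.1–0.4 nM [3H]prazosin, 30 min at 25 °C. Competitors 1 pM–10 μM. Nonspecific binding defined with 10 μM phentolamine. Filtration, scintillation counting. Ki by Cheng–Prusoff; 2–3 experiments in triplicate.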

| Structure (SMILES) | Ki [1] [nM] | pKb [2] | pKb [3] | pKb [4] | Log Ki [5] | Ki [6] [nM] |
| --- | --- | --- | --- | --- | --- | --- |
| COc1ccccc1O[C@@H]1CCC(NCC2COc3ccccc3O2)C1O (stereo in doubt; 5) [listing 1 of 2 here] | 24.5 | – | – | – | – | – |
| COc1cccc(OC)c1O[C@@H]1CCC(NCC2COc3ccccc3O2)C1O (stereo in doubt; 8) [listing 1 of 2 here] | – | 5.79 | 6.17 | 6.94 | – | – |
| COc1ccccc1O[C@@H]1CCC(NCC2COc3ccccc3O2)C1O (stereo in doubt; 6) [listing 1 of 2 here] | 26.9 | – | – | – | – | – |
| COc1cccc(OC)c1O[C@@H]1CCC(NCC2COc3ccccc3O2)C1O (stereo in doubt; 7) [listing 1 of 2 here] | 50.1 | – | – | – | – | – |
| COc1cccc(OC)c1O[C@@H]1CCC(NCC2COc3ccccc3O2)C1O (stereo in doubt; 8) [listing 2 of 2 here] | 33.9 | – | – | – | – | – |
| COc1ccccc1O[C@@H]1CCC(NCC2COc3ccccc3O2)C1O (stereo in doubt; 5) [listing 2 of 2 here] | – | 5.68 | 6.24 | 7.15 | – | – |
| OC1C(NCC2COc3ccccc3O2)CC[C@H]1Oc1ccccc1 (stereo in doubt; 3) | – | 5.48 | 6.45 | 7.66 | – | – |
| COc1cccc(OC)c1OCCNCC1COc2ccccc2O1 (stereo not drawn) | 2.09 | 9.36 | 8.21 | 8.6 | -6 | 0.427 |
| COc1ccccc1O[C@@H]1CCC(NCC2COc3ccccc3O2)C1O (stereo in doubt; 6) [listing 2 of 2 here] | – | 6.56 | 6.8 | 7.3 | – | – |
| COc1cccc(OC)c1O[C@@H]1CCC(NCC2COc3ccccc3O2)C1O (stereo in doubt; 7) [listing 2 of 2 here] | – | 5.89 | 6.27 | 7.32 | – | – |
| OC1C(NCC2COc3ccccc3O2)CC[C@H]1Oc1ccccc1 (stereo in doubt; 4) | – | 5.7 | 6.47 | 7.85 | – | – |
